Here are results for 14 molecules from ChEMBL document CHEMBL1124273, “Synthesis and antiviral activity of certain 4-substituted and 2,4-disubstituted 7-[(2-hydroxyethoxy)methyl]pyrrolo[2,3-d]pyrimidines” (J Med Chem, 1988).

The structures appear in SMILES notation. Bounds are passed on as bounds.

The subject of one experiment is Human alphaherpesvirus 1. Description: Antiviral activity against Herpes simplex virus type 1 determined by plaque reduction assay. It is filed as functional, organism-based. On the technique in general: Plaques are areas of infected cells; plaque reduction assays count them against a control.
The nature of experiment [1]: Average percent inhibition of DNA, RNA, and protein synthesis determined in KB cells. It is filed as functional, cell-based. The note with it: Homo sapiens. In a few lines:
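KB cells (human oral epidermoid carcinoma) grown in MEM(H) with 5% FBS. Cytotoxicity was measured as inhibition of radioactive precursor incorporation into DNA, RNA and protein. An I50 for each was obtained by linear regression against log concentration, and the three I50 values were averaged. The highest concentration tested was 100 μM.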

Experiment [2] can be described thus: The compound was tested for cytotoxicity against BSC1 cell. Type of experiment: functional, cell-based. The note with it: Cercopithecidae, BSC-1. In a few lines: (§1)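 Visual cytotoxicity was scored on uninfected cells in the plaque-reduction plates: BSC-1 (HSV-1 assay) or HFF (HCMV assay), both grown in MEM(E) with 10% FBS. Cells were examined at 35- and 60-fold magnification and scored 0 to 4+ on the day of staining for plaque counting. The highest concentration tested was 100 μM.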

A further experiment concerns HFF. As to the kind of experiment: The compound was tested for cytotoxicity against human foreskin fibroblast cell. It is filed as functional, cell-based. The method, boiled down: as §1
A further experiment relates to Cytomegalovirus. Description: Inhibitory activity against human cytomegalovirus determined by plaque reduction assay. Type of experiment: functional, organism-based. The note with it: Human betaherpesvirus 5.
Experiment [3] is described as follows: The compound was tested for cytotoxicity against BSC-1 cells. Type of experiment: functional, cell-based. The note with it: Cercopithecidae. In a few lines:
as §1

One may read the IC50 as the point on the concentration scale where inhibition reaches its midpoint. A higher IC50 goes with weaker potency. Take `CC(=O)Nc1nc(Cl)c2ccn(COCCO)c2n1`: the IC50 in the experiment with Human alphaherpesvirus 1 is above 100 µM; in experiment [1] it was 112 µM; in experiment [2] it was above 100 µM; in the experiment with HFF, above 100 µM; in the experiment on Cytomegalovirus, above 100 µM.
Regarding `CC(=O)OCCOCn1ccc2c(Cl)nc(Cl)nc21`, the IC50 in the experiment with Human alphaherpesvirus 1 was above 100 µM; in experiment [2] it was above 100 µM; in the experiment on HFF, 100 µM; with Cytomegalovirus it was 40 µM.
As for `Nc1nc(Cl)nc2c1ccn2COCCO`, the IC50 (in the experiment on Human alphaherpesvirus 1; in experiment [2]; with HFF; in the experiment with Cytomegalovirus) was above 100 µM in each case.
Take `CSc1nc(Cl)c2ccn(COCCO)c2n1`: the IC50 was above 100 µM with Human alphaherpesvirus 1, above 100 µM in experiment [2], 30 µM with HFF and above 100 µM with Cytomegalovirus.
Turning to `CS(=O)(=O)c1nc(N)c2ccn(COCCO)c2n1`, the IC50 (with Human alphaherpesvirus 1; in experiment [2]; in the experiment on HFF; with Cytomegalovirus) was above 100 µM throughout.
With `COc1nc(N)c2ccn(COCCO)c2n1`, the IC50 (with Human alphaherpesvirus 1; in experiment [2]; in the experiment on HFF; in the experiment with Cytomegalovirus) was above 100 µM each time.
For the molecule `OCCOCn1ccc2c(Cl)nc(Cl)nc21`, the IC50 with Human alphaherpesvirus 1 was above 100 µM; in experiment [2], above 100 µM; in the experiment on HFF it was 100 µM; with Cytomegalovirus, 37 µM.
`Nc1nc(N)c2ccn(COCCO)c2n1`: the IC50 (in the experiment with Human alphaherpesvirus 1; in experiment [2]; in the experiment on HFF; with Cytomegalovirus) was above 100 µM in each case.
On to `CSc1nc(Cl)c2ccn(COCCOC(C)=O)c2n1`, for which the IC50 in the experiment on Human alphaherpesvirus 1 is above 100 µM; in experiment [1] it was 33 µM; in the experiment with HFF it was 100 µM; with Cytomegalovirus, above 100 µM; in experiment [3], above 100 µM.
On to `Nc1nc2c(ncn2COC(CO)CO)c(=O)[nH]1` [GANCICLOVIR], for which the concentration for half-maximal inhibition (IC50) was 1000 µM in experiment [1], above 100 µM in experiment [2], above 100 µM in the experiment with HFF and 8.8 µM with Cytomegalovirus.
Turning to `Nc1ncnc2c1ccn2COCCO`, the IC50 (in the experiment with Human alphaherpesvirus 1; in experiment [1]; in experiment [2]; in the experiment with HFF; in the experiment with Cytomegalovirus) was above 100 µM throughout.
As for `CSc1nc(N)c2ccn(COCCO)c2n1`, the IC50 (in the experiment on Human alphaherpesvirus 1; in experiment [2]; with HFF; in the experiment on Cytomegalovirus) was above 100 µM throughout.
Turning to `Nc1nc2c(ncn2COCCO)c(=O)[nH]1` [ACYCLOVIR], the IC50 in experiment [1] was above 100 µM; in experiment [2], above 100 µM; with HFF, above 100 µM; in the experiment with Cytomegalovirus it was 63 µM.
In the case of `Nc1nc(O)nc2c1ccn2COCCO`, the IC50 (in the experiment with Human alphaherpesvirus 1; in experiment [2]; with HFF; with Cytomegalovirus) was above 100 µM throughout.
